Source: ChEMBL document CHEMBL3596177
The source made the active and inactive calls. No cut-off for these calls is given here.

Assays:
[1] = Selectivity index, ratio of IC50 for human CD45 to IC50 for Mycobacterium tuberculosis protein tyrosine phosphatase B
[2] = Selectivity index, ratio of IC50 for human VHR to IC50 for Mycobacterium tuberculosis protein tyrosine phosphatase B
[3] = target: Dual specificity protein phosphatase 3 (Homo sapiens, UniProt P51452); assay: Inhibition of human VHR using pNPP substrate by spectrophotometry
[4] = target: T1, Tyrosine-protein phosphatase non-receptor type 1 (Homo sapiens, UniProt P18031); assay: Inhibition of human PTP1B using pNPP substrate by spectrophotometry
T1 sequence (P18031 whole entry): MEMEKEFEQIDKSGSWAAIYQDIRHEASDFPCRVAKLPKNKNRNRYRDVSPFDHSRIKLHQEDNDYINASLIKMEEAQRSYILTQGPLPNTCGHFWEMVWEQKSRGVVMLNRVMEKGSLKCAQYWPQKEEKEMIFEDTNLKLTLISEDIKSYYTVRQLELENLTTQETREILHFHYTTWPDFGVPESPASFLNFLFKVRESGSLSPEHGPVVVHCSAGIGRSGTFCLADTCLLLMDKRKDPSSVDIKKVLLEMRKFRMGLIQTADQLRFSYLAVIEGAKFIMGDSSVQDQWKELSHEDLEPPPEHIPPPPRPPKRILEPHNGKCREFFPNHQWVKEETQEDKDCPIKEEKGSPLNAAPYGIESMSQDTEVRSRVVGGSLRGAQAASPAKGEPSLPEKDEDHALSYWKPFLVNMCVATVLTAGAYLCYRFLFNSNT

RAW264.7 [5] = assay: Inhibition of Mycobacterium tuberculosis protein tyrosine phosphatase B transfected in mouse RAW264.7 cells assessed as reduction in AKT phosphorylation at 5 and 10 uM incubated for 1 hr followed by with IFNgamma stimulation for 1 hr by Western blotting method; type: cell-based
Outline: (§1)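 RAW264.7 mouse macrophages transfected with mPTPB, grown in DMEM with 10% FBS, penicillin/streptomycin, 37°C, 5% CO2. Cells were seeded at 4 x 10⁴ per well and treated next day with inhibitor for 1 h, then with IFN-γ (200 U/ml) for 1 h. They were washed with cold PBS and lysed on ice 30 min. Cleared lysates were Western blotted for phospho-Erk1/2 and phospho-Akt.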

[6] = Selectivity index, ratio of IC50 for human PTPepsilon to IC50 for Mycobacterium tuberculosis protein tyrosine phosphatase B
RAW264.7 [7] = assay: Inhibition of Mycobacterium tuberculosis protein tyrosine phosphatase B transfected in mouse RAW264.7 cells assessed as increase in ERK1/2 phosphorylation at 5 and 10 uM incubated for 1 hr followed by with IFNgamma stimulation for 1 hr by Western blotting method; type: cell-based; outline: as §1
Laforin = target: T2, Laforin (Homo sapiens, UniProt O95278); assay: Inhibition of human laforin using pNPP substrate by spectrophotometry
T2 sequence (O95278 whole entry): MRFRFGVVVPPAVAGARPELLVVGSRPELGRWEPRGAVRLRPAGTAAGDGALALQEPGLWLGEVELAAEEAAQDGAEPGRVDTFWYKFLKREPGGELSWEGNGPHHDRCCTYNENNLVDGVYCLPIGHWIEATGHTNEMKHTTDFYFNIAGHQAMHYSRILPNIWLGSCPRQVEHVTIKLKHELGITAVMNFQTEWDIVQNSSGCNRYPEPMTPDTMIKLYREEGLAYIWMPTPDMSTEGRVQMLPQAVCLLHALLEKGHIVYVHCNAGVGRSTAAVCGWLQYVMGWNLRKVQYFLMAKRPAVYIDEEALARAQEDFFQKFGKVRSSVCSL

[8] = target: Receptor-type tyrosine-protein phosphatase epsilon (Homo sapiens, UniProt P23469); assay: Inhibition of human PTPepsilon using pNPP substrate by spectrophotometry
[9] = Selectivity index, ratio of IC50 for human PTP-Meg2 to IC50 for Mycobacterium tuberculosis protein tyrosine phosphatase B
[10] = Selectivity index, ratio of IC50 for human SHP1 to IC50 for Mycobacterium tuberculosis protein tyrosine phosphatase B
[11] = target: T3, Receptor-type tyrosine-protein phosphatase C (Homo sapiens, UniProt P08575); assay: Inhibition of human CD45 using pNPP substrate by spectrophotometry
T3 sequence (P08575 whole entry): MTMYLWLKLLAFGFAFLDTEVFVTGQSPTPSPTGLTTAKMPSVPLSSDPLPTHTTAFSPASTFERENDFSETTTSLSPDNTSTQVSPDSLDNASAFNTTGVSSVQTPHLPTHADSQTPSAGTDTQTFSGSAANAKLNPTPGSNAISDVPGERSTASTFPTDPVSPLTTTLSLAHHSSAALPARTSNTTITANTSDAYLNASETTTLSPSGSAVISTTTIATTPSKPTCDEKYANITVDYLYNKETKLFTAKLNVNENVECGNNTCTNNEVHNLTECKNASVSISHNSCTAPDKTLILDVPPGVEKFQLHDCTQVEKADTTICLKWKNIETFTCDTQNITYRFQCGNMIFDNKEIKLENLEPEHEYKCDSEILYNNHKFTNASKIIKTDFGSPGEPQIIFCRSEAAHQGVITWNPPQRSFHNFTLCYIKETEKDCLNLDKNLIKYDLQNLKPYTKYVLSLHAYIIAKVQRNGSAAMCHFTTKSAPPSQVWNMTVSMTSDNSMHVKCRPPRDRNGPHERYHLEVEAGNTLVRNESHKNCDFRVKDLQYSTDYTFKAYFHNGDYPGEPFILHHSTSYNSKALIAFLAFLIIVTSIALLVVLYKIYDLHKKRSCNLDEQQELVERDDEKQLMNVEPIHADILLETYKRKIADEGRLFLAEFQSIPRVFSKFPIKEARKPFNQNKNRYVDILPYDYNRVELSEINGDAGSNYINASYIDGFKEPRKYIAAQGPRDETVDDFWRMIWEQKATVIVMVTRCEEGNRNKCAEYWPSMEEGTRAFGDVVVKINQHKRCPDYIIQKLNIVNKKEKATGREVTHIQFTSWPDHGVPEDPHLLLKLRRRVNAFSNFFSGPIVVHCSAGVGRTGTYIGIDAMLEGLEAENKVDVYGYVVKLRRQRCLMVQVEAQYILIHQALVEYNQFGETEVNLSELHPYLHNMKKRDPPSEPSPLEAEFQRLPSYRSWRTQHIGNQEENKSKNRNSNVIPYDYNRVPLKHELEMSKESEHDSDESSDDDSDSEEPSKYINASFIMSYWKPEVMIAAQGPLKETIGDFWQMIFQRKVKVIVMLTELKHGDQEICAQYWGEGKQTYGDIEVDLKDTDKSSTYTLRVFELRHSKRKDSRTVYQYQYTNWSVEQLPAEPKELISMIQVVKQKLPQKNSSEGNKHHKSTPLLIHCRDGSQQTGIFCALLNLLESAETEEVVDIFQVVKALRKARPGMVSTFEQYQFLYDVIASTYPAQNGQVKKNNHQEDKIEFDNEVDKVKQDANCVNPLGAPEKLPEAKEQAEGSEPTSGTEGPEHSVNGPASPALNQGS

[12] = target: T4, Tyrosine-protein phosphatase non-receptor type 9 (Homo sapiens, UniProt P43378); assay: Inhibition of human PTP-Meg2 using pNPP substrate by spectrophotometry
T4 sequence (P43378 whole entry): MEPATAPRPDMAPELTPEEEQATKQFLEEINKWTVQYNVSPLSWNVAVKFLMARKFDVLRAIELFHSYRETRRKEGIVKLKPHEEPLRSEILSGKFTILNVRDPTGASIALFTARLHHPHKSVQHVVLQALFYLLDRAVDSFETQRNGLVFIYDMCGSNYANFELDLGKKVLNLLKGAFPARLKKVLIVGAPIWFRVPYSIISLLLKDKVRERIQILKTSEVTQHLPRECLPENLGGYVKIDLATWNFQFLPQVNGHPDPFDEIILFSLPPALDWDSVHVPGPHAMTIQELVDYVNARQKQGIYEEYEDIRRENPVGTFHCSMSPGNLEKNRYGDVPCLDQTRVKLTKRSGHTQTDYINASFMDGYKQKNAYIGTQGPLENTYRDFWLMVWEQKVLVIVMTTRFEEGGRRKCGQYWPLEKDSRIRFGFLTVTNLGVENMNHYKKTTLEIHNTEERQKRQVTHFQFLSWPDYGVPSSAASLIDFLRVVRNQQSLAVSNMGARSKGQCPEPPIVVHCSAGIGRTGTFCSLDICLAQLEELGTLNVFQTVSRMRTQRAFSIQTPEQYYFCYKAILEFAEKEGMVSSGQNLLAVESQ

[13] = Selectivity index, ratio of IC50 for human laforin to IC50 for Mycobacterium tuberculosis protein tyrosine phosphatase B
[14] = target: Tyrosine-protein phosphatase non-receptor type 6 (Homo sapiens, UniProt P29350); assay: Inhibition of human SHP1 using pNPP substrate by spectrophotometry
[15] = Inhibition of Mycobacterium tuberculosis protein tyrosine phosphatase B expressed in Escherichia coli BL21/DE using pNPP substrate by spectrophotometry
Outline: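 His-tagged mPTPB from pET28b in E. coli BL21/DE3, purified on Ni-NTA. The assay ran at 25°C in 50 mM 3,3-dimethylglutarate pH 7.0 with 1 mM EDTA, ionic strength 0.15 M (NaCl). Enzyme was added last, the reaction was quenched after 10 min with NaOH, and A405 was read. IC50 was fitted as AI/A0 = IC50/(IC50+[I]).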

[16] = Selectivity index, ratio of IC50 for human PTP1B to IC50 for Mycobacterium tuberculosis protein tyrosine phosphatase B
[17] = Non-competitive inhibition of Mycobacterium tuberculosis protein tyrosine phosphatase B expressed in Escherichia coli BL21/DE using pNPP substrate by spectrophotometry based Lineweaver-Burk plot analysis
[18] = Selectivity index, ratio of IC50 for human SHP2 to IC50 for Mycobacterium tuberculosis protein tyrosine phosphatase B
[19] = target: T5, Tyrosine-protein phosphatase non-receptor type 11 (Homo sapiens, UniProt Q06124); assay: Inhibition of human SHP2 using pNPP substrate by spectrophotometry
T5 sequence (Q06124 whole entry): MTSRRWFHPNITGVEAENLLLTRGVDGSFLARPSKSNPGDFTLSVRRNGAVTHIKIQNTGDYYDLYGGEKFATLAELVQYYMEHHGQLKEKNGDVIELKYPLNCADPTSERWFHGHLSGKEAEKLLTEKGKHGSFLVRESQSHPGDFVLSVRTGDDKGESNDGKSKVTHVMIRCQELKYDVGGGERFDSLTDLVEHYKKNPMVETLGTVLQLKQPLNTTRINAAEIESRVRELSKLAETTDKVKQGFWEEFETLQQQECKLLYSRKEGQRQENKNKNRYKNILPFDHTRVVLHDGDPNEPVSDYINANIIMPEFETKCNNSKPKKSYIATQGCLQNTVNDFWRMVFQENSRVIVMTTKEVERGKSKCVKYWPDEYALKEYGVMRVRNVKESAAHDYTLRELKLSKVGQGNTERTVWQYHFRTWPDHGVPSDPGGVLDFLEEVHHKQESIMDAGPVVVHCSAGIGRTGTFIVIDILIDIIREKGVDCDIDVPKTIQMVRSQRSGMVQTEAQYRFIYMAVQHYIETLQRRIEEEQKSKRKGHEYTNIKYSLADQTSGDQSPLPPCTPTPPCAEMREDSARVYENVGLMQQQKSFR

RAW264.7 [20] = assay: Inhibition of Mycobacterium tuberculosis protein tyrosine phosphatase B transfected in mouse RAW264.7 cells assessed as reduction in AKT phosphorylation at 10 uM incubated for 1 hr followed by with IFNgamma stimulation for 1 hr by Western blotting method; type: cell-based; outline: as §1
RAW264.7 [21] = assay: Inhibition of Mycobacterium tuberculosis protein tyrosine phosphatase B transfected in mouse RAW264.7 cells assessed as increase in ERK1/2 phosphorylation at 10 uM incubated for 1 hr followed by with IFNgamma stimulation for 1 hr by Western blotting method; type: cell-based; outline: as §1

Sequence of Tyrosine-protein phosphatase non-receptor type 6 (P29350 whole entry): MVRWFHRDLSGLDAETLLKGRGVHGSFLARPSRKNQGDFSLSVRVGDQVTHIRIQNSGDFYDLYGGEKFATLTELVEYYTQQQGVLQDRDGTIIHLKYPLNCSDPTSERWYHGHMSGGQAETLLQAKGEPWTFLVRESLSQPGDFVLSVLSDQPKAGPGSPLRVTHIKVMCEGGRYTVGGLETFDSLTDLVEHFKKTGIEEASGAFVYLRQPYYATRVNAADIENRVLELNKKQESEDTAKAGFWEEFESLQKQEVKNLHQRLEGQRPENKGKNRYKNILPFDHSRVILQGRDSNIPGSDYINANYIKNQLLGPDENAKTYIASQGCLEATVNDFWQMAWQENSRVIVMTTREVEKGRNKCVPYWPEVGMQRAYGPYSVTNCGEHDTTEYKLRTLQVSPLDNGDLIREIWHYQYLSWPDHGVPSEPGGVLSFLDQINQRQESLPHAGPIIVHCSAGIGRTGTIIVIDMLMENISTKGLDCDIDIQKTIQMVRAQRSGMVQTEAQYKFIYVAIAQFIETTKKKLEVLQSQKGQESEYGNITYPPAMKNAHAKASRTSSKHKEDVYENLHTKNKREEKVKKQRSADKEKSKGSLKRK
Sequence of Receptor-type tyrosine-protein phosphatase epsilon (P23469 whole entry): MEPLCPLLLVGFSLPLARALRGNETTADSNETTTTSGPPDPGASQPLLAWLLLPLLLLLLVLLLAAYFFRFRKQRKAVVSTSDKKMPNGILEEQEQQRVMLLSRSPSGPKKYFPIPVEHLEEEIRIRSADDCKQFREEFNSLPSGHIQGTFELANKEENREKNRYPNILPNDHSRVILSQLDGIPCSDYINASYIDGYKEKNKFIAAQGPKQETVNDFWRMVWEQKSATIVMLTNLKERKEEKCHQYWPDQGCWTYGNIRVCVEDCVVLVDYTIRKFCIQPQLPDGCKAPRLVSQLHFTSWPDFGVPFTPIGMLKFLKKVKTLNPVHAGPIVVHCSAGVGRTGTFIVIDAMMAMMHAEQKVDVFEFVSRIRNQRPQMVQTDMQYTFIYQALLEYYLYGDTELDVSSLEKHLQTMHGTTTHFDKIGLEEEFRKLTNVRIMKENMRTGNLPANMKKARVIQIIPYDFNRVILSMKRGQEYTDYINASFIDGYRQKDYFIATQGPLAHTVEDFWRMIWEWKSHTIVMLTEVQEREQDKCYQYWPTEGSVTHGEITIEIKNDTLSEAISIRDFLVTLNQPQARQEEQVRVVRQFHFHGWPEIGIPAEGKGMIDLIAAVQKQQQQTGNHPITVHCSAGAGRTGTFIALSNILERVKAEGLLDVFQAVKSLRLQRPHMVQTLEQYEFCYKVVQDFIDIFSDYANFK
Sequence of Dual specificity protein phosphatase 3 (P51452 whole entry): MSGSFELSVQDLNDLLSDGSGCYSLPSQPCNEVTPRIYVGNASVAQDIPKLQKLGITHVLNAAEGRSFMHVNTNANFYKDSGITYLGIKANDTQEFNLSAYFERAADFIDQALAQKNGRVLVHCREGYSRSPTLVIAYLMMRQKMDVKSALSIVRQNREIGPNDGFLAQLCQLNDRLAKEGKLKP

In the case of `O=C(O)c1cc2sc(Nc3cccc(Br)c3)nc2cc1O`, the Ratio IC50 [1] is reported as > 20, the Ratio IC50 [2] is reported as > 20 and the IC50 [3] is reported as 43 µM. The IC50 [4] was 65 µM, the inhibition (RAW264.7 [5]) was “Dose-dependent effect” and the Ratio IC50 [6] was > 20. The inhibition (RAW264.7 [7]) was “Dose-dependent effect”, the IC50 (Laforin) was 56 µM and the IC50 [8] was > 400 µM. For the same compound, the Ratio IC50 [9] was > 20, the Ratio IC50 [10] was > 20 and the IC50 [11] was > 100 µM. For the same compound, the IC50 [12] was 69 µM, the Ratio IC50 [13] was > 20 and the IC50 [14] was 78 µM. For the same compound, the IC50 [15] was 2 µM, the Ratio IC50 [16] was > 20 and the Ki [17] was 1500 nM. For the same compound, the Ratio IC50 [18] was > 20 and the IC50 [19] was 50 µM.
With `O=C(O)c1cc2nc(NCc3ccccc3)oc2cc1O` the IC50 [15] was > 100 µM.
In the case of `O=C(O)CN1CC(=O)Oc2cc(O)c(C(=O)O)cc21`, the IC50 [15] is reported as > 100 µM.
In the case of `O=C(O)c1cc2sc(Nc3ccccc3)nc2cc1O`, the inhibition (RAW264.7 [20]) is reported as “inactive”, the inhibition (RAW264.7 [21]) is reported as “inactive” and the IC50 [15] is reported as 25 µM.
Compound `CC(C)(C)c1ccc(Nc2nc3cc(O)c(C(=O)O)cc3s2)cc1` has an IC50 [15] of 41 µM.
`O=C(O)c1cc2sc(Nc3ccccc3Cl)nc2cc1O` gave an IC50 [15] of 30 µM.
For `O=C(O)c1cc2sc(Nc3ccc([N+](=O)[O-])cc3)nc2cc1O`, the IC50 [15] was 50 µM.
With `O=C(O)c1cc2nc(-c3ccccc3)oc2cc1O` the IC50 [15] was 27 µM.
For `Cc1ccccc1Nc1nc2cc(O)c(C(=O)O)cc2s1`, the IC50 [15] was 31 µM.
For `O=C(O)c1cc2sc(Nc3cccc4ccccc34)nc2cc1O`, the IC50 [15] was 60 µM.
`O=C(O)c1cc2sc(Nc3cccc(Cl)c3)nc2cc1O` showed an IC50 [15] of 21 µM.
With `O=C(O)c1cc2sc(Nc3ccc(Cl)cc3Cl)nc2cc1O` the IC50 [15] was 5 µM.
With `O=C(O)c1cc2[nH]c(=O)oc2cc1O` the IC50 [15] was > 100 µM.
Work on `O=C(O)c1ccc2nc(Nc3ccccc3)sc2c1O` yielded an IC50 [15] of 71 µM.
For `O=C1COc2cc(O)c(C(=O)O)cc2N1`, the IC50 [15] was > 100 µM.
With `O=C(O)c1cc2sc(Nc3ccc(F)cc3)nc2cc1O` the IC50 [15] was 65 µM.
Work on `O=C(O)c1cc2sc(Nc3ccc(Cl)cc3)nc2cc1O` yielded an IC50 [15] of 13 µM.
With `Cc1cccc(Nc2nc3cc(O)c(C(=O)O)cc3s2)c1` the IC50 [15] was 15 µM.
With `O=C(O)c1cc2[nH]c(-c3ccccc3)nc2cc1O` the IC50 [15] was 32 µM.
With `CCNc1nc2cc(C(=O)O)c(O)cc2o1` the IC50 [15] was > 100 µM.
